These results are taken from ChEMBL document CHEMBL4680118, “Cerpegin-derived furo[3,4-c]pyridine-3,4(1H,5H)-diones enhance cellular response to interferons by de novo pyrimidine biosynthesis inhibition” (Eur J Med Chem, 2020).

Type in all cases: cell-based
Experiment [1] addresses T1, Dihydroorotate dehydrogenase (quinone), mitochondrial (Homo sapiens, UniProt Q02127). Briefly: Inhibition of DHODH in human HEK293 cells transfected with ISRE-luciferase reporter gene assessed as increase in 30 IU/ml IFN-alpha stimulated IFIT1 mRNA expression at 80 uM measured after 16 hrs by RT-qPCR analysis relative to control. In short, it runs like this: (§1)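 ISRE-Luc HEK cells co-treated with increasing IFN-α concentrations and DMSO or compound (80 µM) for 16 h. Total RNA extracted from 2×10^5 cells with DNase step; qPCR 35 cycles. CT values normalized to RPL13A and unstimulated controls (2^-ΔΔCT), expressed as fold change versus DMSO alone. Three independent experiments; two-way ANOVA with Bonferroni.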
A general note: A reporter such as luciferase makes a cellular process visible.

Experiment [2] deals with T1, Dihydroorotate dehydrogenase (quinone), mitochondrial. Briefly: Inhibition of DHODH in human HEK293 cells transfected with ISRE-luciferase reporter gene assessed as increase in 125 IU/ml IFN-alpha stimulated MX2 mRNA expression at 80 uM measured after 16 hrs by RT-qPCR analysis relative to control. In short, it runs like this: as §1
The target is the same in experiment [3]. Nature of the experiment: Inhibition of DHODH in human HEK-293 cells transfected with ISRE-luciferase reporter gene assessed as increase in IFN-alpha mediated cellular response at 6 to 178 uM after 24 hrs by luciferase reporter gene assay. The settings on record: HEK293, dose 6-178 µM.
Experiment [4] shares this target. Briefly: Inhibition of DHODH in human HEK293 cells transfected with ISRE-luciferase reporter gene assessed as increase in 125 IU/ml IFN-alpha stimulated PML mRNA expression at 80 uM measured after 16 hrs by RT-qPCR analysis relative to control. In short, it runs like this:
as §1

Experiment [5] shares this target. Nature of the experiment: Inhibition of DHODH in human HEK293 cells assessed as increase in 250 IU/ml IFN-alpha stimulated ISG15 mRNA expression at 80 uM measured after 16 hrs by RT-qPCR analysis relative to control. In short, it runs like this: as §1
Background: Quantitative PCR measures a nucleic acid by following its amplification.

For experiment [6] the target is unchanged. Briefly: Inhibition of DHODH in human HEK293 cells transfected with ISRE-luciferase reporter gene assessed as increase in 250 IU/ml IFN-alpha stimulated IFITM3 mRNA expression at 80 uM measured after 16 hrs by RT-qPCR analysis relative to control. The method in brief:
as §1

The structures appear in SMILES notation. Activity calls are given as the source filed them. The rule behind the calls is not given here.

T1 sequence (Q02127 whole entry): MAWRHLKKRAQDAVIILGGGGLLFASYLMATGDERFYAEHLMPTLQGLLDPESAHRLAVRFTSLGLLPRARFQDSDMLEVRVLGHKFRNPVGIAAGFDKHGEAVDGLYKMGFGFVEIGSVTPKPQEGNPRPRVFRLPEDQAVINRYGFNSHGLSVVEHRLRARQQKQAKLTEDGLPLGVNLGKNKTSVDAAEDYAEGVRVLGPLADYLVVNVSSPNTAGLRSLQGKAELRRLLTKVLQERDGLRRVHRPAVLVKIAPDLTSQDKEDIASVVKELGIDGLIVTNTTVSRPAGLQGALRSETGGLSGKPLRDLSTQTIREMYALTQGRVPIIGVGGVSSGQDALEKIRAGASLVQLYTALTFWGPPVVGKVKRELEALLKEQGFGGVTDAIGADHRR

As to `O=C1OC2(CCCCC2)c2ccn(C3CC3)c(=O)c21`, the fold change (FC) worked out at 51 in experiment [1]; 20 in experiment [2]; 5 in experiment [4]; 226 in experiment [5]; 15 in experiment [6]. Further, in experiment [3], the result was Active.
